Laboratory results taken from ChEMBL document CHEMBL3407350, “Synthesis and anti-hepatitis B virus activity of C4 amide-substituted isosteviol derivatives” (Bioorg Med Chem, 2015).
Converted amounts (≈) assume the structure as drawn.

Key:
Hepatitis B virus [1] = assay: Antiviral activity against HBV infected in human HepG2(2.2.15) cells assessed as inhibition of surface antigen secretion by EIA; format: functional, organism-based
Method in brief: (§1)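 HepG2 2.2.15 cells (HepG2 stably carrying a head-to-tail HBV DNA dimer; MEM, 10% FBS, 37 °C, 5% CO2) treated with compound for 3 days; conditioned medium assayed for secreted HBsAg and HBeAg by enzyme immunoassay; mean and SD, n = 3; IC50 taken as 50% inhibitory concentration.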

[2] = Selectivity index, ratio of TC50 for human HepG2(2.2.15) cells to IC50 for HBV infected in human HepG2(2.2.15) cells assessed as inhibition of surface antigen secretion
Method in brief: (§2)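 Selectivity index computed as TC50 (MTS, HepG2 2.2.15, 3 days) divided by IC50 for HBsAg, HBeAg or virion DNA inhibition in the same cell line.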

[3] = Cytotoxicity against human HepG2(2.2.15) cells; format: cell-based; details: read-out: TC50 (the source's name)
Method in brief: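 Cytotoxicity by MTS: HepG2 2.2.15 cells seeded at 4×10^4 cells/ml for 24 h, exposed to serial dilutions 2.5–160 µg/ml for 3 days; four replicates, viability expressed relative to untreated control; TC50 as 50% cytotoxic concentration.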

Hepatitis B virus [4] = assay: Antiviral activity against HBV infected in human HepG2(2.2.15) cells assessed as inhibition of e antigen secretion by EIA; format: functional, organism-based; method in brief: as §1
[5] = Selectivity index, ratio of TC50 for human HepG2(2.2.15) cells to IC50 for HBV infected in human HepG2(2.2.15) cells assessed as inhibition of e antigen secretion; method in brief: as §2
Hepatitis B virus [6] = assay: Antiviral activity against HBV infected in human HepG2(2.2.15) cells assessed as inhibition of viral DNA replication; format: functional, organism-based
Method in brief: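 Secreted virion DNA from HepG2 2.2.15 cells after 3 days of compound treatment; HBV DNA isolated from conditioned medium and quantified by SYBR Green real-time PCR (45 cycles, 95 °C 15 s / 58 °C 1 min); mean and SD, n = 3; IC50 as 50% inhibitory concentration.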

[7] = Selectivity index, ratio of TC50 for human HepG2(2.2.15) cells to IC50 for HBV infected in human HepG2(2.2.15) cells assessed as inhibition of viral DNA replication; method in brief: as §2

| IC50 (Hepatitis B virus [1]) [µg/mL] | IC50 (Hepatitis B virus [4]) [µg/mL] | IC50 (Hepatitis B virus [6]) [µg/mL] | SMILES | Selectivity Index [2] | CC50 [3] [µg/mL] | Selectivity Index [5] | Selectivity Index [7] |
| --- | --- | --- | --- | --- | --- | --- | --- |
| 4.17 (≈ 10.1 µM) | 12.8 (≈ 31.1 µM) | 7.44 (≈ 18.1 µM) | C[C@@]12CC[C@@H]3[C@@](CC[C@H]4[C@@]3(C)CCC[C@@]4(C)NC(=O)c3ccc(F)cc3)(CC1=O)C2 | 4.73 | 19.7 (≈ 48 µM) | 1.54 | 2.65 |
| 18.8 (≈ 44.3 µM) | – | – | COc1ccc(C(=O)N[C@]2(C)CCC[C@@]3(C)[C@@H]4CC[C@@]5(C)C[C@]4(CC[C@@H]32)CC5=O)cc1 | 1.2 | 22.4 (≈ 53 µM) | – | – |
| 5.57 (≈ 13.2 µM) | 7.38 (≈ 17.5 µM) | 11.2 (≈ 26.6 µM) | CCc1ccc(C(=O)N[C@]2(C)CCC[C@@]3(C)[C@@H]4CC[C@@]5(C)C[C@]4(CC[C@@H]32)CC5=O)cc1 | 3.8 | 21.2 (≈ 50.3 µM) | 2.87 | 1.89 |

The next lines start with the molecule.

| SMILES | IC50 (Hepatitis B virus [1]) [µg/mL] | IC50 (Hepatitis B virus [4]) [µg/mL] | IC50 (Hepatitis B virus [6]) [µg/mL] | Selectivity Index [2] | CC50 [3] [µg/mL] | Selectivity Index [5] | Selectivity Index [7] |
| --- | --- | --- | --- | --- | --- | --- | --- |
| Nc1ccn([C@@H]2CS[C@H](CO)O2)c(=O)n1 [LAMIVUDINE] | 49.1 (≈ 214 µM) | – | 41 (≈ 179 µM) | 4.17 | 205 (≈ 894 µM) | – | 5 |
| C[C@@]12CC[C@@H]3[C@@](CC[C@H]4[C@@]3(C)CCC[C@@]4(C)NC(=O)c3ccccc3)(CC1=O)C2 | 35.6 (≈ 90.6 µM) | – | – | 1.36 | 48.5 (≈ 123 µM) | – | – |
| CCC(=O)N[C@]1(C)CCC[C@@]2(C)[C@@H]3CC[C@@]4(C)C[C@]3(CC[C@@H]21)CC4=O | 32.5 (≈ 93.9 µM) | – | – | 2.7 | 87.5 (≈ 253 µM) | – | – |
| C[C@@]12CC[C@@H]3[C@@](CC[C@H]4[C@@]3(C)CCC[C@@]4(C)NC(=O)c3ccc(I)cc3)(CC1=O)C2 | – | – | – | – | 10.5 (≈ 20.3 µM) | – | – |
